Laboratory results reported in ChEMBL document CHEMBL3779892, “Increasing the binding affinity of VEGFR-2 inhibitors by extending their hydrophobic interaction with the active site: Design, synthesis and biological evaluation of 1-substituted-4-(4-methoxybenzyl)phthalazine derivatives” (Eur J Med Chem, 2016).

How the values were obtained:
Type in all cases: functional
[1] = Growth inhibition of human UO31 cells at 10 uM after 48 hrs by sulforhodamine B assay; settings: UO-31, 48 h, read-out: GI
Summary of the method: (§1)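 NCI-60 panel, adherent cells grown in RPMI 1640 with 5% FBS and 2 mM L-glutamine, plated at 5000–40,000 cells/well and preincubated 24 h at 37 °C, 5% CO2. 10 µM final compound from DMSO stock, triplicate wells, 48 h. Fixed with cold TCA (10% final, 60 min, 4 °C) and stained with 0.4% SRB. Absorbance read at 515 nm; growth calculated against time-zero and control wells.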

A549 = test: Growth inhibition of human A549 cells at 10 uM after 48 hrs by sulforhodamine B assay; settings: A549, 48 h, read-out: GI
Summary of the method: (§2)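 Run at NCI on the 60-line panel. Cells grown in RPMI 1640 with 5% FBS and 2 mM L-glutamine, plated at 5000–40,000 cells/well by doubling time, and held 24 h at 37 °C before dosing. Drug (DMSO stock) given at a single final 10 µM in triplicate wells for 48 h. Adherent cells fixed with cold TCA (10% final), suspension cells with 16% TCA. SRB stain read at 515 nm. Percent growth from Tz, C and Ti.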

[2] = Growth inhibition of human SNB75 cells at 10 uM after 48 hrs by sulforhodamine B assay; settings: SNB-75, 48 h, read-out: GI; summary of the method: as §2
[3] = Growth inhibition of human TK10 cells at 10 uM after 48 hrs by sulforhodamine B assay; settings: TK-10, 48 h, read-out: GI; summary of the method: as §1
[4] = Growth inhibition of human OVCAR8 cells at 10 uM after 48 hrs by sulforhodamine B assay; settings: OVCAR-8, 48 h, read-out: GI; summary of the method: as §2
U-251 = test: Growth inhibition of human U251 cells at 10 uM after 48 hrs by sulforhodamine B assay; settings: U-251, 48 h, read-out: GI; summary of the method: as §1
T47D = test: Growth inhibition of human T47D cells at 10 uM after 48 hrs by sulforhodamine B assay; settings: read-out: GI; summary of the method: as §1
[5] = Growth inhibition of human SF295 cells at 10 uM after 48 hrs by sulforhodamine B assay; settings: SF-295, 48 h, read-out: GI; summary of the method: as §2
[6] = Growth inhibition of human OVCAR3 cells at 10 uM after 48 hrs by sulforhodamine B assay; settings: OVCAR-3, 48 h, read-out: GI; summary of the method: as §2
[7] = Growth inhibition of human SNB19 cells at 10 uM after 48 hrs by sulforhodamine B assay; settings: SNB-19, 48 h, read-out: GI; summary of the method: as §2
[8] = Growth inhibition of human HOP92 cells at 10 uM after 48 hrs by sulforhodamine B assay; settings: HOP-92, 48 h, read-out: GI; summary of the method: as §2
[9] = Growth inhibition of human COLO205 cells at 10 uM after 48 hrs by sulforhodamine B assay; settings: COLO 205, 48 h, read-out: GI; summary of the method: as §2
[10] = Growth inhibition of human SW620 cells at 10 uM after 48 hrs by sulforhodamine B assay; settings: SW-620, 48 h, read-out: GI; summary of the method: as §1
M14 = test: Growth inhibition of human M14 cells at 10 uM after 48 hrs by sulforhodamine B assay; settings: M14, 48 h, read-out: GI; summary of the method: as §2
[11] = Growth inhibition of human HOP62 cells at 10 uM after 48 hrs by sulforhodamine B assay; settings: HOP-62, 48 h, read-out: GI; summary of the method: as §2
[12] = Growth inhibition of human SF539 cells at 10 uM after 48 hrs by sulforhodamine B assay; settings: SF-539, 48 h, read-out: GI; summary of the method: as §2
NCI-H322M = test: Growth inhibition of human NCI-H322M cells at 10 uM after 48 hrs by sulforhodamine B assay; settings: read-out: GI; summary of the method: as §2
[13] = Growth inhibition of human MOLT4 cells at 10 uM after 48 hrs by sulforhodamine B assay; settings: MOLT-4, 48 h, read-out: GI; summary of the method: as §2
[14] = Growth inhibition of human LOXIMVI cells at 10 uM after 48 hrs by sulforhodamine B assay; settings: LOX IMVI, read-out: GI; summary of the method: as §2
[15] = Growth inhibition of human UACC257 cells at 10 uM after 48 hrs by sulforhodamine B assay; settings: UACC-257, 48 h, read-out: GI; summary of the method: as §1
SR = test: Growth inhibition of human SR cells at 10 uM after 48 hrs by sulforhodamine B assay; settings: read-out: GI
Summary of the method: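 NCI-60 screen. Cells were grown in RPMI 1640 with 5% FBS and 2 mM L-glutamine, plated at 5000–40,000 cells/well and held 24 h at 37 °C, 5% CO2. Single 10 µM final dose from DMSO stock, triplicate wells, 48 h. Settled cells were fixed with 80% TCA (16% final) and stained with 0.4% SRB. Dye was solubilized in 10 mM Tris and read at 515 nm. Growth was calculated against time-zero and untreated wells.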

SK-MEL-5 = test: Growth inhibition of human SK-MEL-5 cells at 10 uM after 48 hrs by sulforhodamine B assay; settings: SK-MEL-5, 48 h, read-out: GI; summary of the method: as §2
HT-29 = test: Growth inhibition of human HT-29 cells at 10 uM after 48 hrs by sulforhodamine B assay; settings: HT-29, 48 h, read-out: GI; summary of the method: as §2
[16] = Growth inhibition of human NCI-ADR-RES cells at 10 uM after 48 hrs by sulforhodamine B assay; settings: read-out: GI; summary of the method: as §2
SK-MEL-28 = test: Growth inhibition of human SK-MEL-28 cells at 10 uM after 48 hrs by sulforhodamine B assay; settings: SK-MEL-28, 48 h, read-out: GI; summary of the method: as §2
[17] = Growth inhibition of human HCC2998 cells at 10 uM after 48 hrs by sulforhodamine B assay; settings: HCC 2998, 48 h, read-out: GI; summary of the method: as §2
MDA-MB-468 = test: Growth inhibition of human MDA-MB-468 cells at 10 uM after 48 hrs by sulforhodamine B assay; settings: MDA-MB-468, 48 h, read-out: GI; summary of the method: as §2
[18] = Growth inhibition of human UACC62 cells at 10 uM after 48 hrs by sulforhodamine B assay; settings: UACC-62, 48 h, read-out: GI; summary of the method: as §1
K562 = test: Growth inhibition of human K562 cells at 10 uM after 48 hrs by sulforhodamine B assay; settings: K562, 48 h, read-out: GI; summary of the method: as §2
ACHN = test: Growth inhibition of human ACHN cells at 10 uM after 48 hrs by sulforhodamine B assay; settings: read-out: GI; summary of the method: as §2
MCF7 = test: Growth inhibition of human MCF7 cells at 10 uM after 48 hrs by sulforhodamine B assay; settings: MCF7, 48 h, read-out: GI; summary of the method: as §2
[19] = Growth inhibition of human DU145 cells at 10 uM after 48 hrs by sulforhodamine B assay; settings: DU-145, 48 h, read-out: GI; summary of the method: as §2
SN12C = test: Growth inhibition of human SN12C cells at 10 uM after 48 hrs by sulforhodamine B assay; settings: read-out: GI; summary of the method: as §2
MDA-MB-435 = test: Growth inhibition of human MDA-MB-435 cells at 10 uM after 48 hrs by sulforhodamine B assay; settings: MDA-MB-435, 48 h, read-out: GI; summary of the method: as §2

## COc1ccc(Cc2nnc(Nc3ccc(NC(=O)Nc4ccc(OC)cc4)cc3)c3ccccc23)cc1
[1]
  inhibition of growth at 10 µM: < 30%
A549
  inhibition of growth at 10 µM: < 30%
[2]
  inhibition of growth at 10 µM: 50%
[3]
  inhibition of growth at 10 µM: < 30%
[4]
  inhibition of growth at 10 µM: < 30%
U-251
  inhibition of growth at 10 µM: 49%
T47D
  inhibition of growth at 10 µM: 42%
[5]
  inhibition of growth at 10 µM: 81%
[6]
  inhibition of growth at 10 µM: < 30%
[7]
  inhibition of growth at 10 µM: < 30%
[8]
  inhibition of growth at 10 µM: < 30%
[9]
  inhibition of growth at 10 µM: < 30%
[10]
  inhibition of growth at 10 µM: < 30%
M14
  inhibition of growth at 10 µM: < 30%
[11]
  inhibition of growth at 10 µM: 33%
[12]
  inhibition of growth at 10 µM: 49%
NCI-H322M
  inhibition of growth at 10 µM: < 30%
[13]
  inhibition of growth at 10 µM: 47%
[14]
  inhibition of growth at 10 µM: < 30%
[15]
  inhibition of growth at 10 µM: < 30%
SR
  inhibition of growth at 10 µM: 39%
SK-MEL-5
  inhibition of growth at 10 µM: < 30%
HT-29
  inhibition of growth at 10 µM: 34%
[16]
  inhibition of growth at 10 µM: < 30%
SK-MEL-28
  inhibition of growth at 10 µM: < 30%
[17]
  inhibition of growth at 10 µM: < 30%
MDA-MB-468
  inhibition of growth at 10 µM: < 30%
[18]
  inhibition of growth at 10 µM: < 30%
K562
  inhibition of growth at 10 µM: < 30%
ACHN
  inhibition of growth at 10 µM: 32%
MCF7
  inhibition of growth at 10 µM: 30%
[19]
  inhibition of growth at 10 µM: < 30%
SN12C
  inhibition of growth at 10 µM: < 30%
MDA-MB-435
  inhibition of growth at 10 µM: < 30%

## COc1ccc(Cc2nnc(Nc3ccc(NC(=O)Nc4cccc(OC)c4)cc3)c3ccccc23)cc1
[1]
  inhibition of growth at 10 µM: < 30%
A549
  inhibition of growth at 10 µM: < 30%
[2]
  inhibition of growth at 10 µM: < 30%
[3]
  inhibition of growth at 10 µM: < 30%
[4]
  inhibition of growth at 10 µM: < 30%
U-251
  inhibition of growth at 10 µM: 32%
T47D
  inhibition of growth at 10 µM: < 30%
[5]
  inhibition of growth at 10 µM: < 30%
[6]
  inhibition of growth at 10 µM: < 30%
[7]
  inhibition of growth at 10 µM: < 30%
[8]
  inhibition of growth at 10 µM: < 30%
[9]
  inhibition of growth at 10 µM: < 30%
[10]
  inhibition of growth at 10 µM: < 30%
M14
  inhibition of growth at 10 µM: < 30%
[11]
  inhibition of growth at 10 µM: < 30%
[12]
  inhibition of growth at 10 µM: 35%
NCI-H322M
  inhibition of growth at 10 µM: < 30%
[13]
  inhibition of growth at 10 µM: < 30%
[14]
  inhibition of growth at 10 µM: < 30%
[15]
  inhibition of growth at 10 µM: < 30%
SR
  inhibition of growth at 10 µM: < 30%
SK-MEL-5
  inhibition of growth at 10 µM: < 30%
HT-29
  inhibition of growth at 10 µM: < 30%
[16]
  inhibition of growth at 10 µM: < 30%
SK-MEL-28
  inhibition of growth at 10 µM: < 30%
[17]
  inhibition of growth at 10 µM: < 30%
MDA-MB-468
  inhibition of growth at 10 µM: < 30%
[18]
  inhibition of growth at 10 µM: < 30%
K562
  inhibition of growth at 10 µM: < 30%
ACHN
  inhibition of growth at 10 µM: < 30%
MCF7
  inhibition of growth at 10 µM: < 30%
[19]
  inhibition of growth at 10 µM: < 30%
SN12C
  inhibition of growth at 10 µM: < 30%
MDA-MB-435
  inhibition of growth at 10 µM: < 30%
